Source: ChEMBL document CHEMBL3745671, “Discovery of N-[5-(6-Chloro-3-cyano-1-methyl-1H-indol-2-yl)-pyridin-3-ylmethyl]-ethanesulfonamide, a Cortisol-Sparing CYP11B2 Inhibitor that Lowers Aldosterone in Human Subjects” (J Med Chem, 2015)
Activity calls are given as the source filed them. The rule behind the calls is not given here.

What was measured:
Homo sapiens [1] = test: Dose normalized Cmax in healthy human at 200 mg/kg, po bid; format: ADME, organism-based; conditions: in vivo
Procedure, shortened: (§1)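 Double-blind, randomized, placebo-controlled study in healthy male and female volunteers aged 18-63 on a restricted sodium/potassium diet. Oral bid doses of 30, 60, 100 or 200 mg, drug:placebo 5:2. N per dose 10–17. AUCtau, Cmax and median Tmax reported; dose-normalized values are AUCtau/dose and Cmax/dose.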

[2] = Tmax in healthy human at 30 mg/kg, po bid; format: ADME, organism-based; conditions: in vivo; procedure, shortened: as §1
Homo sapiens [3] = test: Toxicity in human assessed as increase in urinary 11-deoxycortisol level at 30 to 200 mg/kg, po bid measured over 24 hrs; format: organism-based, Urine; conditions: in vivo, in the assay text read “30 to 200 mg” for “30 to 200 mg/kg”
Procedure, shortened: (§2)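 Healthy male and female volunteers, 18-63 years, restricted sodium/potassium diet; double-blind randomized placebo-controlled, oral 30, 60, 100 or 200 mg bid (drug:placebo 5:2).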

[4] = Tmax in healthy human at 200 mg/kg, po bid; format: ADME, organism-based; conditions: in vivo; procedure, shortened: as §1
[5] = AUC (0 to 24 hrs) in continuous angiotensin 2 infusion Sprague-Dawley rat model at 3 mg/kg, po; format: ADME, organism-based; design: time < 24 hr, dose 3 mg/kg, route oral; conditions: in vivo
Procedure, shortened: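 Male Sprague Dawley rats, 200–300 g. IV: 0.3 mg/1 mL/kg (free base) slow injection via jugular vein, n=2. Oral gavage at 1 mg/5 mL/kg or 3 mg/5 mL/kg in solution, n=3. Jugular catheter blood at 5 min (iv only), 0.25–8 h into EDTA; plasma after protein precipitation with acetonitrile containing internal standard, HPLC-MS; noncompartmental parameters.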

Homo sapiens [6] = test: Dose normalized AUCtau in healthy human at 200 mg/kg, po bid; format: ADME, organism-based; conditions: in vivo; procedure, shortened: as §1
[7] = Cmax in healthy human at 100 mg/kg, po bid; format: ADME, organism-based; design: dose 100 mg/kg, route oral; conditions: in vivo; procedure, shortened: as §1
Homo sapiens [8] = test: Dose normalized AUCtau in healthy human at 60 mg/kg, po bid; format: ADME, organism-based; conditions: in vivo; procedure, shortened: as §1
Homo sapiens [9] = test: Dose normalized Cmax in healthy human at 30 mg/kg, po bid; format: ADME, organism-based; conditions: in vivo; procedure, shortened: as §1
Plasma = test: Drug uptake in plasma of po dosed chair-trained chronically cannulated cynomolgus monkey model compound administered followed by ACTH challenge for 3 hrs measured up to 8 hrs post challenge by LC/MS/MS analysis; format: ADME, organism-based, Macaca fascicularis; conditions: in vivo
Procedure, shortened: (§3)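 Conscious chair-trained, chronically cannulated male cynomolgus monkeys; vascular access port via Huber needle. Baseline blood (heparin) before dosing; methylcellulose suspension po at 0.03, 0.1, 0.3 or 3 mg/kg (n=3/dose) or vehicle (n=6, same animals). ACTH(1–24) 3000 ng/kg iv 3 h post-dose; sampling 0.125–1 h post-ACTH, up to 8 h, and 23.5 and 24 h. Aldosterone and cortisol by RIA; drug by LC/MS/MS (LLOQ 0.26 nmol/L, lower values set to zero).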

[10] = Half life in human liver microsomes after 30 mins by LC/MS/MS analysis; format: ADME
Cynomolgus monkey = test: Decrease in plasma cortisol level in chair-trained chronically cannulated cynomolgus monkey model measured after 24 hrs […]; format: functional, organism-based; conditions: Macaca fascicularis; procedure, shortened: as §3
Homo sapiens [11] = test: Toxicity in human assessed as decrease in urinary cortisol level at 30 to 200 mg/kg, po bid measured over 24 hrs; format: organism-based, Urine; conditions: in vivo, in the assay text read “30 to 200 mg” for “30 to 200 mg/kg”; procedure, shortened: as §2
Homo sapiens [12] = test: Dose normalized AUCtau in healthy human at 100 mg/kg, po bid; format: ADME, organism-based; conditions: in vivo; procedure, shortened: as §1
[13] = Clearance in continuous angiotensin-2 infusion Sprague-Dawley rat model at 3 mg/kg, po and 1 mg/kg, iv; format: ADME, organism-based; conditions: in vivo

- Cmax/dose (Homo sapiens [1]): 1.5 ng/mL
- Tmax [2]: 4 h
- Tmax [4]: 4 h
- AUC(0-t) at 24 h [5]: 5.79 µM·h
- AUC/dose (Homo sapiens [6]): 10.9 ng·h/mL/mg
- Cmax [7]: 173 ng/mL
- AUC/dose (Homo sapiens [8]): 17.1 ng·h/mL/mg
- Cmax/dose (Homo sapiens [9]): 3.9 ng/mL
- Drug uptake (Plasma): Dose-dependent effect
- half-life [10]: 1.28 h
- AUC/dose (Homo sapiens [12]): 12.7 ng·h/mL/mg
- clearance [13]: 18 mL/min/kg
Compound: CCS(=O)(=O)NCc1cncc(-c2c(C#N)c3ccc(Cl)cc3n2C)c1
- Activity (Homo sapiens [3]): Non-toxic
- Activity (Cynomolgus monkey): inactive
- Activity (Homo sapiens [11]): Non-toxic
